From PubChem
PGC1a acetyl inh: PGC1a acetylation modulation, inhibitor mode | U2OS PGC1a acetylation, AlphaScreen anti-acetyl-lysine; with virally co-expressed GCN5 acetyltransferase | inhibition, % at 15.6 µM | actives 0.17% (n = 350,000) | AID 651687;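 active = every replicate shows inhibition of at least 40%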
Ecoli rRNA inh: inhibitors of bacterial rRNA selective over humanized ribosomes. E. coli WT GFP vs humanized-ribosome RFP mutants, fluorescence, 24 h; active compounds read low; DMSO median 0, no signal -100. GFP signal change (wild-type ribosome), % (concentration not given with the values). actives 1.6% (n = 350,000). AID 720706;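 active = significant combined selectivity score with lowered wild-type GFP, culture density cut under 30%, mutant RFP and density less affected; inactive = any of these conditions unmet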
S100A4 MyoIIA: blocks human S100A4 binding to myosin IIA peptide | P26447 | S100A4/TAMRA-MyoIIA peptide fluorescence polarization | inhibition, % at 10.7 µM | actives 0.14% (n = 360,000) | AID 652163;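 active = mean inhibition of at least 70% across replicates, with every replicate also reaching that level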
Target sequence (P26447 whole entry, looked up): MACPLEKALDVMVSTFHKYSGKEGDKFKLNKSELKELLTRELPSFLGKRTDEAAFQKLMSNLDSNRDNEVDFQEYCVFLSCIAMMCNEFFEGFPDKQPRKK
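Test system: S100A4 monomer protein. Medium: HEPES buffer with Ca2+, pH 7.2. Reagent: fluorescent myosin IIA peptide, 5 nM. Compound dosing: single-point compound testing. Timing: 5 min between mix addition and reading. Benchmarks: DMSO neutral and TFP positive wells.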
Statin myotox sup: suppressors of simvastatin-induced myotoxicity in C2C12 myotubes; ATP luminescence, 48 h; scaled: DMSO 0, geranylgeraniol control 100; rescue of ATP level, % at 7.49 µM; AID 602340; actives 0.78% (n = 330,000);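 active = mean ATP rescue above about 67%, or every replicate alone reaching that limit, limit read from the data, passing the limit was not always enough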;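 also: myotubes were challenged with 10 µM simvastatin during compound exposure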
Cneo AK release: Cryptococcus neoformans lysis via adenylate kinase release; actives 0.2% (n = 360,000); lysis activity, % at 15 µM; C. neoformans lysis, adenylate kinase release luminescence, 4 h; normalised: neutral wells 0, clomiphene wells 100;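 active = mean lysis activity across replicates of at least 80%, whatever share of replicates individually reach that level; inactive = mean lysis activity below 80%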
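Material: C. neoformans cells; Schedule: 4 h static compound exposure, 37 °C, read 1 h post-reagent; Measured by: adenylate kinase release luminescence; Read-out: signal increase indicating cell lysis; Controls: Clomiphene as positive lysis control.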
SIRT5 inh: blocks human SIRT5 desuccinylation of peptide; actives 1.1% (n = 330,000); Q9NXA8; inhibition, % at 15 µM; Purified SirT5, succinyl-peptide AMC, trypsin-coupled fluorescence; AID 652115; in the data active = inhibition above about 15%
Target sequence (Q9NXA8 whole entry, looked up): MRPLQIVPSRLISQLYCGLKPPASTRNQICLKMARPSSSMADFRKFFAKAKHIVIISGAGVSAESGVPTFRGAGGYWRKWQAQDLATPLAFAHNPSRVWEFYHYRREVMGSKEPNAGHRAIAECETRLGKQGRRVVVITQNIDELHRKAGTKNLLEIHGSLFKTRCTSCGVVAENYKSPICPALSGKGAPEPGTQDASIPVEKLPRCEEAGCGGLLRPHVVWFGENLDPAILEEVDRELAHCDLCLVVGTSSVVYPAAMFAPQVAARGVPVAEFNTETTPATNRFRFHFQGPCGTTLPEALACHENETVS
Each line names hits and unclear results; the compound was inactive in the other large screens. The list is not random: actives were taken first. Their share in the collection is about 3%.

COC(=O)c1ccccc1NCc1cc(=O)oc2cc(O)c(O)cc12	Ecoli rRNA inh -22 (no result: PGC1a acetyl inh)
C[C@H]1CCCCO[C@H](CN(C)C(=O)Nc2cccc3ccccc23)[C@@H](C)CN([C@@H](C)CO)C(=O)c2cc(NS(=O)(=O)c3cccs3)ccc2O1	none (no result: PGC1a acetyl inh)
O=C(C[C@H]1CC[C@H]2[C@@H](COC[C@H](O)CN2C(=O)Nc2ccc(F)cc2)O1)NCCc1ccncc1	SIRT5 inh 18.0
O=c1[nH]c(SCCOc2ccccc2F)nc2ccccc12	none (no result: Statin myotox sup, Cneo AK release)
CC(C)NC(=O)NCC[C@H]1CC[C@@H](NS(=O)(=O)c2ccc(-c3ccccc3)cc2)[C@H](CO)O1	SIRT5 inh 31
O=C(CSc1ccncc1)Nc1ccc2ccccc2c1	Ecoli rRNA inh -31 (no result: Statin myotox sup, Cneo AK release)
C[C@H]1CN([C@@H](C)CO)C(=O)CCCn2cc(nn2)CO[C@H]1CN(C)S(=O)(=O)c1ccc(C#N)cc1	none (no result: PGC1a acetyl inh)
CO[C@@H](CN(C)Cc1cc(F)ccc1F)[C@H](C)CN([C@H](C)CO)S(=O)(=O)c1ccc(F)cc1	none
C[C@H](NC(=O)C[C@@H]1C[C@@H]2c3cc(NC(=O)C4CCOCC4)ccc3O[C@@H]2[C@@H](CO)O1)c1ccccc1	none
Cc1nn2c(NCc3ccccn3)cc(C(C)(C)C)nc2c1-c1ccccc1	none
COc1ccc2[nH]c3c(NCCC4=CCCCC4)ncnc3c2c1	Ecoli rRNA inh -54 (no result: Statin myotox sup, Cneo AK release)
O=C(CCCSc1nc(-c2ccco2)cc(C(F)(F)F)n1)NCc1cccs1	Statin myotox sup 125.7 (no result: Ecoli rRNA inh, S100A4 MyoIIA, SIRT5 inh)
COCC#Cc1cnc2c(c1)C(=O)N([C@@H](C)CO)C[C@H](C)[C@H](CN(C)C)O2	none
O=C(C[C@@H]1CC[C@H]2[C@@H](COC[C@@H](O)CN2C(=O)Nc2ccc3c(c2)OCO3)O1)N1CCN(c2ccccc2)CC1	none
O=C(CN1CCN(Cc2ccc(Cl)cc2)CC1)N/N=C/C=C/c1ccccc1[N+](=O)[O-]	Ecoli rRNA inh -42 (no result: PGC1a acetyl inh, Statin myotox sup, Cneo AK release)
COC(=O)c1[nH]c2cc(C)ccc2c1NC(=O)CN1CCN(c2ccccc2OC)CC1	Statin myotox sup 86 (no result: Ecoli rRNA inh, S100A4 MyoIIA, SIRT5 inh)
CC(C)(C)NC(=O)CSc1nnc(-c2ccccc2)c(-c2ccccc2)n1	none (no result: Ecoli rRNA inh, S100A4 MyoIIA, SIRT5 inh)
CN1CCC(=NNC(=O)CN(c2ccc(Oc3ccccc3)cc2)S(C)(=O)=O)CC1	Statin myotox sup 110
COc1ccc(NC(=O)Nc2cccc3c2O[C@H](CN(C)Cc2ccc(Oc4ccccc4)cc2)[C@H](C)CN([C@H](C)CO)C3=O)cc1	none
C[C@@H]1CCCCO[C@H](CN(C)C(=O)CCC(F)(F)F)[C@@H](C)CN([C@@H](C)CO)C(=O)c2cc(NC(=O)C3CCCCC3)ccc2O1	SIRT5 inh 18 (no result: Statin myotox sup)
O=C(NCC[C@H]1CC[C@H](NS(=O)(=O)c2ccccc2)[C@@H](CO)O1)c1cc(Cl)cc(Cl)c1	S100A4 MyoIIA 76
CCOc1cc(NC(=O)c2ccccn2)c(OCC)cc1NC(=O)c1ccccc1	none (no result: Cneo AK release)
C[C@@H]1CN([C@H](C)CO)C(=O)c2cc(N(C)C)ccc2O[C@@H](C)CCCCO[C@@H]1CN(C)C(=O)c1ccncc1	none
COc1ccc(C(=O)N/N=C/c2ccc(N3CCOCC3)o2)cc1OC	none (no result: PGC1a acetyl inh, Statin myotox sup, Cneo AK release)
CCn1c(-c2sc(-c3ccccc3)nc2C)n[nH]c1=S	Ecoli rRNA inh -29.8 (no result: PGC1a acetyl inh, Statin myotox sup, Cneo AK release)
CSc1nc(SC(C)C(=O)O)c2c3c(sc2n1)COC(C)(C)C3 (centres undefined)	Ecoli rRNA inh -23
C[C@@H]1CCCCO[C@H](CN(C)Cc2ccc(C(F)(F)F)cc2)[C@@H](C)CN([C@@H](C)CO)C(=O)c2cc(NC(=O)Nc3ccc4c(c3)OCO4)ccc2O1	none (no result: Statin myotox sup)
O=C(C[C@@H]1C=C[C@H](NC(=O)CN2CCOCC2)[C@H](CO)O1)NC1CCCCC1	SIRT5 inh 18
Cc1ccc(Cn2nnc3c(=O)n(CC(=O)N4CCN(c5ccccc5)CC4)cnc32)cc1	Ecoli rRNA inh -25.0
C[C@H]1CN([C@@H](C)CO)C(=O)c2cc(NC(=O)C3CC3)ccc2O[C@H]1CN(C)S(=O)(=O)c1ccc(F)cc1	none
